Published values pooled from the literature.
Compare with care: the assays were run in different laboratories.
Effect on: cell growth or viability

N.N.[Cl][Pt][Cl] has an IC50 of 34600 nM (MCF-10A; MTT; 48 h; dark).
For Cc1ccc(NC(=O)c2ccc(CN3CCN(C)CC3)cc2)cc1Nc1nccc(-c2cccnc2)n1, the viability was 41.6% (K562; MTT; 0.2 µM).
The viability of CN(C)c1ccc(C(=O)NCCCCCCC(=O)NO)cc1 is reported as 62.3% (OCI-Ly1; ATP luminescence; 0.5 µM; 5 days).
The IC50 of CC(=O)N[C@H]1[C@@H](O[C@@H]2O[C@H](C[C@@H](O)[C@H]3O[C@@H](n4ccc(=O)[nH]c4=O)[C@H](O)[C@@H]3O)[C@H](O)[C@H](O)[C@H]2NC(=O)/C=C/CCCCCCCCCC(C)C)O[C@H](CO)[C@@H](O)[C@@H]1O is reported as 250 nM (MCF-10A; WST-1).
N.N.[Cl][Pt][Cl] gave an inhibition of 97% (K562; ATP luminescence; 10 µM; 72 h).
The IC50 of Cc1ncsc1-c1ccc([C@H](C)NC(=O)[C@@H]2C[C@@H](O)CN2C(=O)[C@@H](c2cc(N3CCC(CN4CCC(OC5CC(Oc6cc(N7C8CCC7CN(c7cc(-c9ccccc9O)nnc7N)C8)ccn6)C5)CC4)CC3)no2)C(C)C)cc1 (some centres unmarked) is reported as 4.3 nM (VCaP; ATP luminescence; 7 days).
CC[C@H](C)[C@@H]([C@@H](CC(=O)N1CCC[C@H]1[C@H](OC)[C@@H](C)C(=O)N[C@H](C)[C@@H](O)c1ccccc1)OC)N(C)C(=O)[C@@H](NC(=O)[C@H](C(C)C)N(C)C(=O)OCc1ccc(NC(=O)[C@H](CCCNC(N)=O)NC(=O)[C@@H](NC(=O)CCOCCOCCOCCOCCC(=O)N[C@@H]2CSSC[C@H](C(=O)O)NC(=O)CNC(=O)[C@@H](CCCNC(=N)N)NC(=O)CNC(=O)[C@@H](C(C)C)NC(=O)CNC(=O)[C@@H](C)NC(=O)[C@@H](CCCNC(=N)N)NC2=O)C(C)C)cc1)C(C)C has an IC50 of 500 nM (4T1; resazurin; 24 h).
CC[C@H](C)[C@@H]([C@@H](CC(=O)N1CCC[C@H]1[C@H](OC)[C@@H](C)C(=O)N[C@H](C)[C@@H](O)c1ccccc1)OC)N(C)C(=O)[C@@H](NC(=O)[C@@H](NC)C(C)C)C(C)C gave an IC50 of 0.294 nM (4T1; CCK-8).
